Results from article PMC4033650 (ACS Chemical Biology, 2014).
Where two headings read alike, the source gives them in different places. Positions of bridges follow the written chain, without caps; N, C: chain ends. Non-standard residues stand in square brackets, D forms with d. Residues, ends and D or L forms follow the SMILES beside them. *: point of attachment. Gly(octyl) = CCCCCCCC[C@H](N)C(=O)O; Octanoyl = CCCCCCCC(=O)*; Dab = NCC[C@H](N)C(=O)O

Assays:
[1] = system: polymyxin-resistant clinical isolates of P. aeruginosa, A. baumannii, and K. pneumoniae; experiment: MIC screen against polymyxin-resistant Gram-negative clinical isolates; format: cell-based; conditions: for MICs: polymyxin-resistant clinical isolates of P. aeruginosa, A. baumannii, K. pneumoniae
Outline: (§1)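 Broth microdilution in cation-adjusted Mueller–Hinton broth. […] Plates were incubated 18–20 h at 37 °C. MIC was taken as the lowest concentration inhibiting visible growth.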

[2] = system: panel of ATCC and clinical isolates; experiment: MIC in the presence of Mg2+; format: cell-based; conditions: addition of 16 mM of Mg2+; data not shown
Outline: as §1

[3] = system: purified LPS; experiment: Dansyl-polymyxin LPS displacement binding assay
Outline: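 LPS was purified from bacteria, and its molar concentration was set by the purpald Kdo assay. Test compound binding to LPS was read as displacement of a synthetic dansyl-polymyxin probe, using the group's published protocol.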

[4] = system: polymyxin-resistant clinical isolate of P. aeruginosa; experiment: Neutropenic mouse lung infection model; format: in vivo; conditions: 24 h after single-dose treatment (40 mg/kg); inoculum 5.42 ± 0.54 log CFU/lung
Outline: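 The model used neutropenic mice with lung infection, following the group's earlier protocol. One polymyxin-susceptible and one polymyxin-resistant P. aeruginosa strain were used. Lung bacterial burden was counted at 0 and 24 h after treatment.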

[5] = Pharmacokinetics after single-dose intravenous administration in rats; conditions: rat, in vivo
[6] = Tolerability after bolus dose in rats; format: in vivo, rat; conditions: intravenous bolus, 0.75 mg/kg
[7] = Tolerability after bolus dose in mice; format: in vivo, mouse; conditions: subcutaneous bolus, 40 mg/kg
[8] = Plasma protein binding by equilibrium dialysis; format: in vitro ADME; conditions: pooled healthy human plasma
[9] = system: human red blood cells; experiment: Hemolysis of human red blood cells; format: cell-based; conditions: concentrations up to 32 mg/L
[10] = Nephrotoxicity in mice, kidney histopathology; format: in vivo, mouse; conditions: subcutaneous, accumulated dose 105 mg/kg
Outline: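 Mice (three groups, n = 3) received subcutaneous injections over 3–4 days to an accumulated 105 mg/kg of test compound or polymyxin B sulfate, with a saline control. Kidneys were formalin-fixed (10%) and sectioned through cortex, medulla and papilla, then stained and graded: grade 1 (mild tubular damage) = 1, grade 2 (severe, necrosis) = 4, grade 3 (cortical necrosis/infarction) = 10.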

[11] = system: polymyxin-resistant clinical P. aeruginosa isolate; experiment: MIC by broth microdilution, polymyxin-resistant P. aeruginosa isolate; format: cell-based, Pseudomonas aeruginosa
Outline: (§2)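 Broth microdilution was run in cation-adjusted Mueller–Hinton broth in polypropylene plates. The inoculum was about 10^6 cfu/mL, mixed 1:1 with broth containing test compound (0 to 128 mg/L). Plates were incubated 18–20 h at 37 °C. MIC was the lowest concentration with no visible growth.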

[12] = system: polymyxin-susceptible P. aeruginosa ATCC 27853; experiment: MIC by broth microdilution, P. aeruginosa ATCC 27853; format: cell-based, Pseudomonas aeruginosa
Outline: as §2

[13] = system: polymyxin-resistant clinical P. aeruginosa isolate; experiment: Static time-kill, polymyxin-resistant P. aeruginosa isolate; format: cell-based, Pseudomonas aeruginosa; conditions: 32 mg/L
[14] = rats ref 23; cited from earlier work

In the case of CCCCCCCC[C@@H]1NC(=O)[C@@H](Cc2ccccc2)NC(=O)[C@H](CCN)NC(=O)[C@@H](NC(=O)[C@H](CCN)NC(=O)[C@@H](NC(=O)[C@H](CCN)NC(=O)CCCCCCC)[C@@H](C)O)CCNC(=O)[C@H]([C@@H](C)O)NC(=O)[C@H](CCN)NC(=O)[C@H](CCN)NC1=O [FADDI-002] (Octanoyl-[Dab]T[Dab][Dab][Dab][dF][Gly(octyl)][Dab][Dab]T; lactam 4-C), the antimicrobial activity ([1]; panel of polymyxin-resistant Gram-negative clinical isolates) is reported as “potent antimicrobial activity”, the “increase in MICs on addition of Mg2+” value [2] is reported as ≤ 2 fold and the “higher LPS binding affinity compared to PMB and colistin” value [3] is reported as “up to 27.1 fold”. For the same compound, the “bacterial burden in the lungs” value [4] was 4.75 ± 0.80 log CFU/lung, the Vd [5] was 0.195 to 0.313 L/kg and the clearance [5] was 0.66 to 1.3 mL/min/kg. The half-life [5] was 2.77 to 3.4 h, the adverse effects [6] was “no adverse effects were observed” and the adverse effects [7] was “no adverse effects were observed”.
For Polymyxin B [PMB], the MICs [1] was > 128 mg/L, the “increase in MICs on addition of Mg2+” value [2] was 16 fold and the “plasma protein binding (bound)” value [8] was ~51%. For the same compound, the “hemolysis of human red blood cells” value [9] was “no detectable hemolysis” and the “histological grade of kidney lesions” value [10] was “grade 1”.
With colistin the MIC [11] was > 128 µg/mL, the MIC [12] was 1 µg/mL and the MICs [1] was > 128 mg/L. For the same compound, the “bacterial killing in time-kill” value [13] was “no killing was observed”, the “bacterial burden in the lungs” value [4] was 6.71 ± 0.46 log CFU/lung and the “hemolysis of human red blood cells” value [9] was “no detectable hemolysis”. For the same compound, the half-life [14] was 1.24 h, the total clearance [14] was 5.2 mL/min/kg and the volume of distribution [14] was 0.496 L/kg.
